{"source": "ChEMBL document CHEMBL4477254", "about": "“Synthesis and biological evaluation of some novel triazole hybrids of curcumin mimics and their selective anticancer activity against breast and prostate cancer cell lines” (Bioorg Med Chem Lett, 2016)", "key": {"[1]": {"tested_on": "PC-3", "experiment": "Induction of apoptosis in human PC3 cells assessed as necrotic cells at 4.8 uM after 24 hrs by annexin V-FITC/propidium iodide staining based flow cytometry (reference value: 2.52%)", "assay_type": "functional", "in_short": "(§1)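 MCF-7 cells exposed to 3, 6 or 9 μM and PC-3 cells to 4.8 or 8.8 μM for 24 h, then harvested and dual-stained with Annexin V-FITC/PI and read by flow cytometry. Gates: live AnnexinV⁻/PI⁻, early apoptotic AnnexinV⁺/PI⁻, necrotic AnnexinV⁻/PI⁺.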"}, "[2]": {"tested_on": "PC-3", "experiment": "Induction of mitochondrial membrane depolarization in human PC3 cells at 8.8 uM after 24 hrs by JC-1 staining based flow cytometry (reference value: 4.51%)", "assay_type": "functional"}, "[3]": {"experiment": "Drug metabolism in liver microsomes (unknown origin) assessed as compound remaining at 8 ug/ml after 5 mins in presence of NADPH by UPLC analysis", "assay_type": "ADME, Microsome", "details": "read-out: Drug metabolism", "in_short": "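Microsomal metabolic stability; percentage of compound remaining intact measured after 5 min incubation in presence of microsomes.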"}, "[4]": {"experiment": "Elimination rate constant in liver microsomes (unknown origin) at 8 ug/ml measured up to 60 mins by UPLC analysis", "assay_type": "ADME, Microsome"}, "[5]": {"tested_on": "PC-3", "experiment": "Induction of apoptosis in human PC3 cells assessed as viable cells at 8.8 uM after 24 hrs by annexin V-FITC/propidium iodide staining based flow cytometry (reference value: 92.24%)", "assay_type": "functional", "details": "PC-3, 24 h, read-out: Activity", "in_short": "as §1"}, "[6]": {"tested_on": "PC-3", "experiment": "Cell cycle arrest in human PC3 cells assessed as accumulation at S phase at 4.8 uM after 24 hrs by propidium iodide staining based flow cytometry (reference value: 25.01%)", "assay_type": "functional", "in_short": "(§2)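 Cells treated 24 h with test compound, MCF-7 at various concentrations and PC-3 at various concentrations; cells harvested, stained with propidium iodide and acquired by flow cytometry for cell cycle phase distribution.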"}, "[7]": {"tested_on": "PC-3", "experiment": "Induction of apoptosis in human PC3 cells assessed as decrease in live cells after 24 hrs by annexin V-FITC/propidium iodide staining based flow cytometry", "assay_type": "functional, cell-based", "in_short": "as §1"}, "[8]": {"tested_on": "PC-3", "experiment": "Cell cycle arrest in human PC3 cells assessed as accumulation at G2/M phase at 4.8 uM after 24 hrs by propidium iodide staining based flow cytometry (reference value: 2.25%)", "assay_type": "functional", "in_short": "as §2"}, "[9]": {"tested_on": "PC-3", "experiment": "Induction of morphological changes in human PC3 cells assessed as cell detachment at >8.8 uM after 24 hrs by phase contrast microscopy", "assay_type": "functional, cell-based", "in_short": "(§3)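 Cells were exposed to a range of concentrations for 24 h. Cell number and morphology, including detachment from the surface, were assessed by phase-contrast microscopy at 10X magnification.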"}, "[10]": {"tested_on": "PC-3", "experiment": "Induction of apoptosis in human PC3 cells assessed as necrotic cells at 8.8 uM after 24 hrs by annexin V-FITC/propidium iodide staining based flow cytometry (reference value: 2.52%)", "assay_type": "functional", "in_short": "as §1"}, "[11]": {"tested_on": "PC-3", "experiment": "Induction of apoptosis in human PC3 cells assessed as late apoptotic cells at 4.8 uM after 24 hrs by annexin V-FITC/propidium iodide staining based flow cytometry (reference value: 0.80%)", "assay_type": "functional", "in_short": "as §1"}, "[12]": {"tested_on": "MCF7", "experiment": "Induction of apoptosis in human MCF7 cells assessed as necrotic cells at 9 uM after 24 hrs by annexin V-FITC/propidium iodide staining based flow cytometry (reference value: 4.76%)", "assay_type": "functional", "in_short": "(§4)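 Apoptosis by Annexin V-FITC/PI dual staining: MCF-7 cells treated 24 h at 3, 6 and 9 µM, then harvested, stained and acquired by flow cytometry; early apoptotic = AnnexinV+/PI−, live = AnnexinV−/PI−, necrotic = AnnexinV−/PI+.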"}, "[13]": {"tested_on": "MCF7", "experiment": "Induction of mitochondrial membrane depolarization in human MCF7 cells at 9 uM after 24 hrs by JC-1 staining based flow cytometry (reference value: 11%)", "assay_type": "functional"}, "[14]": {"target": "Serine/threonine-protein kinase AKT (Homo sapiens) (UniProt P31751+Q9Y243+P31749)", "sequence (P31749 whole entry, looked up)": "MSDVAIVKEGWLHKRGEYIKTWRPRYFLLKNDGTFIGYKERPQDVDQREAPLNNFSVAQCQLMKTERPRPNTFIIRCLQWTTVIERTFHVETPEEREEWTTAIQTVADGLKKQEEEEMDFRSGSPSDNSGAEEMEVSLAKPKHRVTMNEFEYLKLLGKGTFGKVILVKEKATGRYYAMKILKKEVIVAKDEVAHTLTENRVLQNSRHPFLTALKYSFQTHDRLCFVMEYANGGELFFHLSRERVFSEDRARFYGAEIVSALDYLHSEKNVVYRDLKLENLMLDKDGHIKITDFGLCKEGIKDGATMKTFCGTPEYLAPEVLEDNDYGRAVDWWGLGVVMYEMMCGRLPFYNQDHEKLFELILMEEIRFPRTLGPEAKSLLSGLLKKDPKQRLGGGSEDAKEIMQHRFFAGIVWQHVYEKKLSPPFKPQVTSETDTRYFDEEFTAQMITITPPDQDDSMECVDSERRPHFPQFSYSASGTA", "sequence (P31751 whole entry, looked up)": "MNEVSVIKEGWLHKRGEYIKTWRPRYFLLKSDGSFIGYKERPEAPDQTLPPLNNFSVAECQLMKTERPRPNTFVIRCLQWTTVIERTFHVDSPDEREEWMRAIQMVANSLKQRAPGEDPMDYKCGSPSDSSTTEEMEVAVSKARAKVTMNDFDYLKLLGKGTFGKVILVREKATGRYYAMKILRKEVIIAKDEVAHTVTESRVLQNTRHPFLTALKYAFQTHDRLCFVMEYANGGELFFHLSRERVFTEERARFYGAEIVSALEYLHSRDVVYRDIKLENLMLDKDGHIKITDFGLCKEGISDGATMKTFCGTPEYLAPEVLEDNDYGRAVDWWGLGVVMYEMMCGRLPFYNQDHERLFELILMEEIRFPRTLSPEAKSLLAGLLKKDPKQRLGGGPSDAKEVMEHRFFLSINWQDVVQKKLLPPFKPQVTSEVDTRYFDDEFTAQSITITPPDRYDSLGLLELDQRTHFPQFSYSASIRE", "sequence (Q9Y243 whole entry, looked up)": "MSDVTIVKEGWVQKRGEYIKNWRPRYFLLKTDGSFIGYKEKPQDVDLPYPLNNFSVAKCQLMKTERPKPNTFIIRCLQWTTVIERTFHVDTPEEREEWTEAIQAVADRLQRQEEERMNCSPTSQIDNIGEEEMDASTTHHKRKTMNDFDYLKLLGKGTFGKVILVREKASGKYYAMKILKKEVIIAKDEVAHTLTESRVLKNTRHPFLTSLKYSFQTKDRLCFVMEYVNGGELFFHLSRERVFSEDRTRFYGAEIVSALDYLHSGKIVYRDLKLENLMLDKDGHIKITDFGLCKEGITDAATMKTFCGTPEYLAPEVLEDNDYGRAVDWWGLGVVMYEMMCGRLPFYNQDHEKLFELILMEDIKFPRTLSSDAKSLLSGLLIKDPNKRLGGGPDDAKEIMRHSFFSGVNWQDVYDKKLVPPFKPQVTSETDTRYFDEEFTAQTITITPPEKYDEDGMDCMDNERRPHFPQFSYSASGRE", "experiment": "Inhibition of Akt phosphorylation at […] in human MCF7 cells at 9 uM after 24 hrs by Western blot analysis", "assay_type": "cell-based", "in_short": "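Protein expression was analysed by Western blotting of cells harvested after 24 h compound treatment.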"}, "[15]": {"tested_on": "MCF7", "experiment": "Cell cycle arrest in human MCF7 cells assessed as accumulation at G2/M phase at 3 uM after 24 hrs by propidium iodide staining based flow cytometry (reference value: 20.30%)", "assay_type": "functional", "in_short": "as §2"}, "[16]": {"tested_on": "MCF7", "experiment": "Induction of apoptosis in human MCF7 cells assessed as necrotic cells at 6 uM after 24 hrs by annexin V-FITC/propidium iodide staining based flow cytometry (reference value: 4.76%)", "assay_type": "functional", "in_short": "as §4"}, "[17]": {"tested_on": "MCF7", "experiment": "Induction of morphological changes in human MCF7 cells at 1 to 6 uM after 24 hrs by phase contrast microscopy", "assay_type": "functional, cell-based", "in_short": "as §3"}, "[18]": {"tested_on": "MCF7", "experiment": "Induction of apoptosis in human MCF7 cells assessed as decrease in live cells after 24 hrs by annexin V-FITC/propidium iodide staining based flow cytometry", "assay_type": "functional, cell-based", "in_short": "as §4"}, "[19]": {"tested_on": "MCF7", "experiment": "Induction of apoptosis in human MCF7 cells assessed as viable cells at 6 uM after 24 hrs by annexin V-FITC/propidium iodide staining based flow cytometry (reference value: 82.63%)", "assay_type": "functional", "details": "MCF7, 24 h, read-out: Activity", "in_short": "as §1"}, "[20]": {"tested_on": "MCF7", "experiment": "Induction of apoptosis in human MCF7 cells assessed as early apoptotic cells at 3 uM after 24 hrs by annexin V-FITC/propidium iodide staining based flow cytometry (reference value: 7.36%)", "assay_type": "functional", "in_short": "as §4"}, "[21]": {"tested_on": "MCF7", "experiment": "Induction of apoptosis in human MCF7 cells assessed as viable cells at 3 uM after 24 hrs by annexin V-FITC/propidium iodide staining based flow cytometry (reference value: 82.63%)", "assay_type": "functional", "details": "MCF7, 24 h, read-out: Activity", "in_short": "as §4"}, "[22]": {"tested_on": "MCF7", "experiment": "Cell cycle arrest in human MCF7 cells assessed as accumulation at S phase at 9 uM after 24 hrs by propidium iodide staining based flow cytometry (reference value: 34.03%)", "assay_type": "functional", "in_short": "as §2"}, "[23]": {"tested_on": "MCF7", "experiment": "Decrease in Bcl-2 expression in human MCF7 cells at 3 to 9 uM after 24 hrs by Western blot analysis", "assay_type": "functional, cell-based", "in_short": "(§5)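 MCF-7 or PC-3 cells treated with compound for 24 h, harvested; PCNA, Bax and Bcl-2 protein expression checked by Western blotting.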"}, "[24]": {"tested_on": "MCF7", "experiment": "Induction of mitochondrial membrane depolarization in human MCF7 cells at 3 uM after 24 hrs by JC-1 staining based flow cytometry (reference value: 11%)", "assay_type": "functional"}, "[25]": {"tested_on": "MCF7", "experiment": "Induction of apoptosis in human MCF7 cells assessed as early apoptotic cells at 9 uM after 24 hrs by annexin V-FITC/propidium iodide staining based flow cytometry (reference value: 7.36%)", "assay_type": "functional", "in_short": "as §4"}, "[26]": {"tested_on": "MCF7", "experiment": "Cell cycle arrest in human MCF7 cells assessed as accumulation at G0/G1 phase at 9 uM after 24 hrs by propidium iodide staining based flow cytometry (reference value: 45.67%)", "assay_type": "functional", "in_short": "as §2"}, "[27]": {"tested_on": "MCF7", "experiment": "Cell cycle arrest in human MCF7 cells assessed as accumulation at G0/G1 phase at 6 uM after 24 hrs by propidium iodide staining based flow cytometry (reference value: 45.67%)", "assay_type": "functional", "in_short": "as §2"}, "[28]": {"tested_on": "MCF7", "experiment": "Inhibition of colony formation in human MCF7 cells at 3 to 6 uM incubated for 24 hrs measured till day 7 by crystal violet staining based assay", "assay_type": "functional, cell-based", "in_short": "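Cells were treated with a range of concentrations for 24 h. The medium was then replaced with complete medium and cells were grown for 7 days. Colonies were stained with 0.1% crystal violet.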"}, "[29]": {"tested_on": "MCF7", "experiment": "Cell cycle arrest in human MCF7 cells assessed as decrease in cells at G0/G1 phase after 24 hrs by propidium iodide staining based flow cytometry", "assay_type": "functional", "in_short": "as §2"}, "[30]": {"tested_on": "MCF7", "experiment": "Decrease in PCNA levels in human MCF7 cells at 3 to 9 uM after 24 hrs by Western blot analysis", "assay_type": "functional, cell-based", "in_short": "as §5"}, "[31]": {"tested_on": "MCF7", "experiment": "Induction of morphological changes in human MCF7 cells assessed as decrease in cell number at 1 to 6 uM after 24 hrs by phase contrast microscopy", "assay_type": "functional, cell-based", "in_short": "as §3"}}, "note": "The source made the active and inactive calls. No cut-off for these calls is given here.", "data": [{"smiles": "Cc1ccc(/C=C2\\CN(Cc3cn(Cc4ccccc4F)nn3)C/C(=C\\c3ccc(C)cc3)C2=O)cc1", "values": [{"measurement": "Activity", "setting": "[1]", "result": 0.91, "unit": "%"}, {"measurement": "Activity", "setting": "[2]", "result": 32.02, "unit": "%"}, {"measurement": "remaining at 5 min, 8 ug/ml", "setting": "[3]", "result": 66, "unit": "%"}, {"measurement": "k el at 1 h, 8 ug/ml", "setting": "[4]", "result": 0.000733, "unit": "s⁻¹"}, {"measurement": "viability at 8.8 µM", "setting": "[5]", "result": 80.8, "unit": "%"}, {"measurement": "Activity", "setting": "[6]", "result": 21.02, "unit": "%"}, {"measurement": "Activity", "setting": "[7]", "result": "Dose-dependent effect"}, {"measurement": "Activity", "setting": "[8]", "result": 8.36, "unit": "%"}, {"measurement": "Activity", "setting": "[9]", "result": "Active"}, {"measurement": "Activity", "setting": "[10]", "result": 0.75, "unit": "%"}, {"measurement": "Activity", "setting": "[11]", "result": 0.81, "unit": "%"}]}, {"smiles": "O=C1/C(=C/c2ccccc2F)CN(Cc2cn(Cc3ccc(F)cc3)nn2)C/C1=C\\c1ccccc1F", "values": [{"measurement": "Activity", "setting": "[12]", "result": 9.22, "unit": "%"}, {"measurement": "Activity", "setting": "[13]", "result": 89.87, "unit": "%"}, {"measurement": "inhibition", "setting": "[14]", "result": 100, "unit": "%"}, {"measurement": "Activity", "setting": "[15]", "result": 25.7, "unit": "%"}, {"measurement": "Activity", "setting": "[16]", "result": 4.28, "unit": "%"}, {"measurement": "Activity", "setting": "[17]", "result": "Active"}, {"measurement": "Activity", "setting": "[18]", "result": "Dose-dependent effect"}, {"measurement": "viability at 6 µM", "setting": "[19]", "result": 50, "unit": "%"}, {"measurement": "Activity", "setting": "[20]", "result": 25.08, "unit": "%"}, {"measurement": "viability at 3 µM", "setting": "[21]", "result": 52.4, "unit": "%"}, {"measurement": "Activity", "setting": "[22]", "result": 62.67, "unit": "%"}, {"measurement": "Activity", "setting": "[23]", "result": "Active"}, {"measurement": "Activity", "setting": "[24]", "result": 66.45, "unit": "%"}, {"measurement": "Activity", "setting": "[25]", "result": 30.88, "unit": "%"}, {"measurement": "Activity", "setting": "[26]", "result": 2.22, "unit": "%"}, {"measurement": "Activity", "setting": "[27]", "result": 11.97, "unit": "%"}, {"measurement": "inhibition", "setting": "[28]", "result": "Active"}, {"measurement": "Activity", "setting": "[29]", "result": "Dose-dependent effect"}, {"measurement": "Activity", "setting": "[30]", "result": "Active"}, {"measurement": "Activity", "setting": "[31]", "result": "Active"}]}]}
